Here are results for seven compounds from ChEMBL document CHEMBL2157935, “Synthesis and properties of cationic 2'-O-[N-(4-aminobutyl)carbamoyl] modified oligonucleotides” (Bioorg Med Chem Lett, 2012).

Each structure is given as a SMILES string.

As usually defined, the ΔTm is the change in melting temperature against a reference sample.

Data set [1] concerns Nucleic Acid. The data set is described as follows: Binding affinity to RNA 3'-CAUGGAAAGGCC-5' assessed as melting temperature. Format: nucleic-acid assay.
The subject of data set [2] is Nucleic Acid. The data set can be described thus: Binding affinity to RNA 3'-CAUGGAAAGGCC-5' assessed as change in melting temperature. Format: nucleic-acid assay.
Data set [3] concerns Nucleic Acid. The data set can be described thus: Binding affinity to RNA 3'-CAUGGUAAGGCC-5' assessed as melting temperature. The class given is nucleic-acid assay.
The subject of data set [4] is Nucleic Acid. The data set is described as follows: Binding affinity to RNA 3'-CAUGGGAAGGCC-5' assessed as melting temperature. Format: nucleic-acid assay.
For data set [5], the system named is Nucleic Acid. The data set can be described thus: Binding affinity to RNA 3'-CAUGGCAAGGCC-5' assessed as melting temperature. Format: nucleic-acid assay.
Data set [6] can be described thus: Chemical stability in presence of snake venom phosphodiesterase at 50 uM and pH 8.4. To be noted: buffer. Format: physicochemical. In short, it runs like this:
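Oligonucleotides (50 μM) incubated at 37 °C in 50 mM Tris-HCl (pH 8.5) with 72 mM NaCl, 14 mM MgCl2 and 2.5 × 10^-4 U/ml snake venom phosphodiesterase; hydrolysis followed over time.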

Consider `CO[C@@H]1[C@H](OP(=O)(O)OC[C@H]2O[C@@H](n3ccc(=O)[nH]c3=O)[C@H](OC(=O)NCCCCN)[C@@H]2OP(=O)(O)OC[C@H]2O[C@@H](n3ccc(=O)[nH]c3=O)[C@H](OC)[C@@H]2OP(=O)(O)OC[C@H]2O[C@@H](n3ccc(=O)[nH]c3=O)[C@H](OC)[C@@H]2OP(=O)(O)OC[C@H]2O[C@@H](n3ccc(N)nc3=O)[C@H](OC)[C@@H]2OP(=O)(O)OC[C@H]2O[C@@H](n3ccc(N)nc3=O)[C@H](OC)[C@@H]2OP(=O)(O)OC[C@H]2O[C@@H](n3cnc4c(=O)[nH]c(N)nc43)[C@H](OC)[C@@H]2OP(=O)(O)OC[C@H]2O[C@@H](n3cnc4c(=O)[nH]c(N)nc43)[C@H](OC)[C@@H]2O)[C@@H](COP(=O)(O)O[C@H]2[C@@H](OC)[C@H](n3ccc(N)nc3=O)O[C@@H]2COP(=O)(O)O[C@H]2[C@@H](OC)[C@H](n3cnc4c(N)ncnc43)O[C@@H]2COP(=O)(O)O[C@H]2[C@@H](OC)[C@H](n3ccc(=O)[nH]c3=O)O[C@@H]2COP(=O)(O)O[C@H]2[C@@H](OC)[C@H](n3cnc4c(=O)[nH]c(N)nc43)O[C@@H]2CO)O[C@H]1n1ccc(N)nc1=O`, for which the Tm was 69 °C in data set [1], 59 °C in data set [3], 68 °C in data set [4] and 57 °C in data set [5]. Also, the shift in melting temperature (ΔTm) in data set [2] was determined as 4 °C.
For `CO[C@@H]1[C@H](OP(=O)(O)OC[C@H]2O[C@@H](n3ccc(=O)[nH]c3=O)[C@H](OC(=O)NCCCCN)[C@@H]2OP(=O)(O)OC[C@H]2O[C@@H](n3ccc(=O)[nH]c3=O)[C@H](OC)[C@@H]2OP(=O)(O)OC[C@H]2O[C@@H](n3ccc(=O)[nH]c3=O)[C@H](OC(=O)NCCCCN)[C@@H]2OP(=O)(O)OC[C@H]2O[C@@H](n3ccc(N)nc3=O)[C@H](OC)[C@@H]2OP(=O)(O)OC[C@H]2O[C@@H](n3ccc(N)nc3=O)[C@H](OC)[C@@H]2OP(=O)(O)OC[C@H]2O[C@@H](n3cnc4c(=O)[nH]c(N)nc43)[C@H](OC)[C@@H]2OP(=O)(O)OC[C@H]2O[C@@H](n3cnc4c(=O)[nH]c(N)nc43)[C@H](OC)[C@@H]2O)[C@@H](COP(=O)(O)O[C@H]2[C@@H](OC)[C@H](n3ccc(N)nc3=O)O[C@@H]2COP(=O)(O)O[C@H]2[C@@H](OC)[C@H](n3cnc4c(N)ncnc43)O[C@@H]2COP(=O)(O)O[C@H]2[C@@H](OC)[C@H](n3ccc(=O)[nH]c3=O)O[C@@H]2COP(=O)(O)O[C@H]2[C@@H](OC)[C@H](n3cnc4c(=O)[nH]c(N)nc43)O[C@@H]2CO)O[C@H]1n1ccc(N)nc1=O`, the Tm in data set [1] was 61 °C. Moreover, the ΔTm in data set [2] came to 18 °C.
With `Cc1cn([C@H]2C[C@H](O)[C@@H](COP(=O)(O)O[C@H]3[C@@H](OC(=O)NCCCCN)[C@H](n4ccc(=O)[nH]c4=O)O[C@@H]3COP(=O)(O)O[C@H]3[C@@H](OC(=O)NCCCCN)[C@H](n4ccc(=O)[nH]c4=O)O[C@@H]3CO)O2)c(=O)[nH]c1=O`, the Stability result in data set [6] was “Stable”.
On to `CO[C@@H]1[C@H](OP(=O)(O)OC[C@H]2O[C@@H](n3ccc(=O)[nH]c3=O)[C@H](OC)[C@@H]2OP(=O)(O)OC[C@H]2O[C@@H](n3ccc(=O)[nH]c3=O)[C@H](OC)[C@@H]2OP(=O)(O)OC[C@H]2O[C@@H](n3ccc(=O)[nH]c3=O)[C@H](OC(=O)NCCCCN)[C@@H]2OP(=O)(O)OC[C@H]2O[C@@H](n3ccc(N)nc3=O)[C@H](OC)[C@@H]2OP(=O)(O)OC[C@H]2O[C@@H](n3ccc(N)nc3=O)[C@H](OC)[C@@H]2OP(=O)(O)OC[C@H]2O[C@@H](n3cnc4c(=O)[nH]c(N)nc43)[C@H](OC)[C@@H]2OP(=O)(O)OC[C@H]2O[C@@H](n3cnc4c(=O)[nH]c(N)nc43)[C@H](OC)[C@@H]2O)[C@@H](COP(=O)(O)O[C@H]2[C@@H](OC)[C@H](n3ccc(N)nc3=O)O[C@@H]2COP(=O)(O)O[C@H]2[C@@H](OC)[C@H](n3cnc4c(N)ncnc43)O[C@@H]2COP(=O)(O)O[C@H]2[C@@H](OC(=O)NCCCCN)[C@H](n3ccc(=O)[nH]c3=O)O[C@@H]2COP(=O)(O)O[C@H]2[C@@H](OC)[C@H](n3cnc4c(=O)[nH]c(N)nc43)O[C@@H]2CO)O[C@H]1n1ccc(N)nc1=O`, for which the Tm in data set [1] was 61 °C. In data set [2], the ΔTm came to 14 °C.
Consider `CO[C@@H]1[C@H](OP(=O)(O)OC[C@H]2O[C@@H](n3ccc(=O)[nH]c3=O)[C@H](OC)[C@@H]2OP(=O)(O)OC[C@H]2O[C@@H](n3ccc(=O)[nH]c3=O)[C@H](OC)[C@@H]2OP(=O)(O)OC[C@H]2O[C@@H](n3ccc(=O)[nH]c3=O)[C@H](OC)[C@@H]2OP(=O)(O)OC[C@H]2O[C@@H](n3ccc(N)nc3=O)[C@H](OC)[C@@H]2OP(=O)(O)OC[C@H]2O[C@@H](n3ccc(N)nc3=O)[C@H](OC)[C@@H]2OP(=O)(O)OC[C@H]2O[C@@H](n3cnc4c(=O)[nH]c(N)nc43)[C@H](OC)[C@@H]2OP(=O)(O)OC[C@H]2O[C@@H](n3cnc4c(=O)[nH]c(N)nc43)[C@H](OC)[C@@H]2O)[C@@H](COP(=O)(O)O[C@H]2[C@@H](OC)[C@H](n3ccc(N)nc3=O)O[C@@H]2COP(=O)(O)O[C@H]2[C@@H](OC)[C@H](n3cnc4c(N)ncnc43)O[C@@H]2COP(=O)(O)O[C@H]2[C@@H](OC)[C@H](n3ccc(=O)[nH]c3=O)O[C@@H]2COP(=O)(O)O[C@H]2[C@@H](OC)[C@H](n3cnc4c(=O)[nH]c(N)nc43)O[C@@H]2CO)O[C@H]1n1ccc(N)nc1=O`, for which the Tm in data set [3] was 58 °C; in data set [4] it was 63 °C; in data set [5], 57 °C.
As for `CO[C@@H]1[C@H](OP(=O)(O)OC[C@H]2O[C@@H](n3ccc(=O)[nH]c3=O)[C@H](OC(N)=O)[C@@H]2OP(=O)(O)OC[C@H]2O[C@@H](n3ccc(=O)[nH]c3=O)[C@H](OC)[C@@H]2OP(=O)(O)OC[C@H]2O[C@@H](n3ccc(=O)[nH]c3=O)[C@H](OC(N)=O)[C@@H]2OP(=O)(O)OC[C@H]2O[C@@H](n3ccc(N)nc3=O)[C@H](OC)[C@@H]2OP(=O)(O)OC[C@H]2O[C@@H](n3ccc(N)nc3=O)[C@H](OC)[C@@H]2OP(=O)(O)OC[C@H]2O[C@@H](n3cnc4c(=O)[nH]c(N)nc43)[C@H](OC)[C@@H]2OP(=O)(O)OC[C@H]2O[C@@H](n3cnc4c(=O)[nH]c(N)nc43)[C@H](OC)[C@@H]2O)[C@@H](COP(=O)(O)O[C@H]2[C@@H](OC)[C@H](n3ccc(N)nc3=O)O[C@@H]2COP(=O)(O)O[C@H]2[C@@H](OC)[C@H](n3cnc4c(N)ncnc43)O[C@@H]2COP(=O)(O)O[C@H]2[C@@H](OC)[C@H](n3ccc(=O)[nH]c3=O)O[C@@H]2COP(=O)(O)O[C@H]2[C@@H](OC)[C@H](n3cnc4c(=O)[nH]c(N)nc43)O[C@@H]2CO)O[C@H]1n1ccc(N)nc1=O`, the Tm in data set [1] was determined as 43 °C.
Same read-out and setting: under `CO[C@@H]1[C@H](OP(=O)(O)OC[C@H]2O[C@@H](n3ccc(=O)[nH]c3=O)[C@H](OC)[C@@H]2OP(=O)(O)OC[C@H]2O[C@@H](n3ccc(=O)[nH]c3=O)[C@H](OC)[C@@H]2OP(=O)(O)OC[C@H]2O[C@@H](n3ccc(=O)[nH]c3=O)[C@H](OC(N)=O)[C@@H]2OP(=O)(O)OC[C@H]2O[C@@H](n3ccc(N)nc3=O)[C@H](OC)[C@@H]2OP(=O)(O)OC[C@H]2O[C@@H](n3ccc(N)nc3=O)[C@H](OC)[C@@H]2OP(=O)(O)OC[C@H]2O[C@@H](n3cnc4c(=O)[nH]c(N)nc43)[C@H](OC)[C@@H]2OP(=O)(O)OC[C@H]2O[C@@H](n3cnc4c(=O)[nH]c(N)nc43)[C@H](OC)[C@@H]2O)[C@@H](COP(=O)(O)O[C@H]2[C@@H](OC)[C@H](n3ccc(N)nc3=O)O[C@@H]2COP(=O)(O)O[C@H]2[C@@H](OC)[C@H](n3cnc4c(N)ncnc43)O[C@@H]2COP(=O)(O)O[C@H]2[C@@H](OC(N)=O)[C@H](n3ccc(=O)[nH]c3=O)O[C@@H]2COP(=O)(O)O[C@H]2[C@@H](OC)[C@H](n3cnc4c(=O)[nH]c(N)nc43)O[C@@H]2CO)O[C@H]1n1ccc(N)nc1=O` stands 47 °C.
